The values that follow come from ChEMBL document CHEMBL1123129, “Hypolipidemic activity of indan-1,3-dione derivatives in rodents” (J Med Chem, 1985).

Several values for one entry are separate records, joined by “and”; a condition that tells them apart may be missing. Equal entries are not always repeated.

Data set [1] has as its system Mus musculus. The experiment in a line: Compound was evaluated for the hypolipidemic activity in CF1 male mice at a dose of 40 mg/kg orally for Serum cholesterol at 16th day. The settings on record: route oral. Format: functional. In outline: (§1)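 CF1 male mice received the agent orally in 1% CMC at 10–60 mg/kg per day. Tail-vein blood was taken on days 9 and 16. Serum cholesterol was measured by modified Liebermann–Burchard on duplicate 25-µL samples, and serum triglyceride on day 16 in duplicate 50-µL samples. Values are % of vehicle control, mean ± SD, N = 6; Student's t test.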

Data set [2] concerns Mus musculus. Put plainly: Compound was evaluated for the hypolipidemic activity in CF1 male mice at a dose of 10 mg/kg orally for Serum triglyceride at 16th day. The following applies: route oral. Format: functional. In outline: as §1
The target of data set [3] is T1, ATP-citrate synthase (Mus musculus) (UniProt Q91V92).
T1 sequence (whole entry): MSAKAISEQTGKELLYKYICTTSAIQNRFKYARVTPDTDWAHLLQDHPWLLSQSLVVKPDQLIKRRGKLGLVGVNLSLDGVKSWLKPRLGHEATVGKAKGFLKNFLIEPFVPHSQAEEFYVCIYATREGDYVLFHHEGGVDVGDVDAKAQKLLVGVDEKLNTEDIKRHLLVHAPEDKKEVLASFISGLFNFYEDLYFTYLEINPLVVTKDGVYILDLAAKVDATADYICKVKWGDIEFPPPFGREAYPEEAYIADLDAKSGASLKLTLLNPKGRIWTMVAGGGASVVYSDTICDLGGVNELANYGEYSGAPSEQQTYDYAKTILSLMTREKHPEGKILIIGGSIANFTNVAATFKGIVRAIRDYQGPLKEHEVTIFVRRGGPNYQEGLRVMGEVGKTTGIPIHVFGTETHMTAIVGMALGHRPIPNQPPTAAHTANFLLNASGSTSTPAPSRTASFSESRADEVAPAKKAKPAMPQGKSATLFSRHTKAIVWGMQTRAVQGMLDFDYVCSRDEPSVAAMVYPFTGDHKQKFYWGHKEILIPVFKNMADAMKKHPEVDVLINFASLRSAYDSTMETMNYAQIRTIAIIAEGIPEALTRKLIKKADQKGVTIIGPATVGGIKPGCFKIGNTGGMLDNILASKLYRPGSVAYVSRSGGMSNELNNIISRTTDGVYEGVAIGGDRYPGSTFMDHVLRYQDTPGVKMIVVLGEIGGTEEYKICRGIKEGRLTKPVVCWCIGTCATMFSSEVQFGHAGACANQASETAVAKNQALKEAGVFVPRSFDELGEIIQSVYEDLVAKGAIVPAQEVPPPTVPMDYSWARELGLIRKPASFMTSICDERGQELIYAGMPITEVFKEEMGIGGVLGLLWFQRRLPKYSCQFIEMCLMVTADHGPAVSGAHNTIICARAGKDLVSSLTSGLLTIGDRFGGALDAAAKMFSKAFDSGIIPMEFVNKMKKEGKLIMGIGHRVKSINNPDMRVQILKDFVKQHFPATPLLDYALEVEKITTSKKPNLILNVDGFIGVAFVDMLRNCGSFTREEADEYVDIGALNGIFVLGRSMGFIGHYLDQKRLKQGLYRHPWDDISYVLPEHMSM
Put plainly: In Vivo effect for the hypolipidemic activity on ATP-Citrate Lyase in CF1 mice after 16 days administered orally at a dose of 60 mg/kg. Format: organism-based. Details: dose 60 mg/kg. In outline: (§2)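 CF1 male mice are dosed orally at 10–60 mg/kg per day for 16 days, with 1% CMC as the control vehicle. Liver is homogenized at 10% in 0.25 M sucrose + 0.001 M EDTA, pH 7.2. Enzymes are assayed by literature methods, with Lowry protein. Activity is given as % of control (X ± SD, N = 6), with p from Student's t test.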

For data set [4], the system named is Rattus norvegicus. Put plainly: Compound was evaluated for the hypolipidemic activity at 20 mg/kg per day orally for 14 days on triglycerides content in rat liver. Format: functional. The following applies: route oral. In outline:
(§3)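 Male Sprague–Dawley rats were dosed orally for 14 days. Liver, small intestine and a 24-h fecal collection were lipid-extracted. Extracts were assayed for cholesterol (modified Liebermann–Burchard), triglyceride (enzymatic kit), neutral lipids, phospholipids and protein. Values are % of 1% CMC vehicle control, mean ± SD, N = 6.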

For data set [5], the system named is Rattus norvegicus. Put plainly: Compound was evaluated for the hypolipidemic activity at 20 mg/kg per day orally for 14 days on triglycerides content in rat VLDL. Format: functional. The settings on record: route oral. In outline:
(§4)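 Male Sprague–Dawley rats (~300 g) were dosed orally each day. Blood was drawn from the abdominal vein. Lipoprotein fractions (chylomicron, VLDL, LDL, HDL) were separated by the Hatch–Lees and Havel methods. Each fraction was assayed for cholesterol, triglyceride (enzymatic kit), neutral lipids, phospholipids and Lowry protein. Values are % of 1% CMC vehicle control, N = 6.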

Data set [6] concerns Rattus norvegicus. The experiment in a line: Compound was evaluated for the hypolipidemic activity in Sprague-Dawley rats at a dose of 20 mg/kg orally for Serum triglyceride at 9th day. The settings on record: route oral. The data set is classed as functional. In outline: (§5)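 Sprague–Dawley male rats (~350 g) received 20 mg/kg per day orally, with 1% CMC as the vehicle control; N = 6. Tail-vein blood was taken between 8:00 and 9:30 a.m. on days 9 and 16 and spun for 3 min to obtain serum. Cholesterol was measured by a modified Liebermann–Burchard reaction and triglyceride by kit. Values are % control ± SD; significance by Student's t test.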

The subject of data set [7] is Rattus norvegicus. The experiment in a line: Compound was evaluated for the hypolipidemic activity in Sprague-Dawley rats at a dose of 20 mg/kg orally for Serum triglyceride at 16th day. The data set is classed as functional. The settings on record: route oral. In outline: as §5
In data set [8] the target is T1, ATP-citrate synthase (Mus musculus). Put plainly: In Vitro evaluation for the CF1 liver enzyme activity on ATP-Citrate Lyase exchange at concentration 50 uM. In outline:
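Liver was taken from CF1 male mice and made into 10% homogenates, which were incubated with test compound at 50, 100 or 200 µM. Each enzyme was assayed by its literature method, and protein was measured by Lowry. N = 6. Activity is expressed as % of untreated control ± SD.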

Data set [9] concerns the target T2, Cholesterol 7-alpha-hydroxylase (Cytochrome P450 7A1) (Mus musculus, UniProt Q64505). The experiment in a line: In vivo effect on Cholesterol 7-alpha-hydroxylase activity in CF1 mice after 16 days at 10 mg/kg oral dose. Format: functional, organism-based. Details: dose 10 mg/kg, route oral. The following applies: read-out: Control. In outline:
as §2

For data set [10], the system named is Rattus norvegicus. Put plainly: Compound was evaluated for the hypolipidemic activity at 20 mg/kg per day orally for 14 days on cholesterol content in rat liver. The following applies: route oral. The data set is classed as functional. In outline: as §3
In data set [11] the test system is Mus musculus. The experiment in a line: In Vivo effect for the hypolipidemic activity on phosphatidate phosphohydrolase in CF1 mice after 16 days administered orally at a dose of 40 mg/kg. Details: dose 40 mg/kg. Format: organism-based. In outline:
as §2

Data set [12] deals with T2, Cholesterol 7-alpha-hydroxylase (Cytochrome P450 7A1). The experiment in a line: In vitro percent Cholesterol 7-alpha-hydroxylase activity in mouse CF1 liver microsomes at 100 uM. Details: species or system Microsome. The following applies: read-out: Control. In outline: (§6)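 Mouse liver enzymes assayed in vitro on 10% homogenates of CF1 male mouse liver, with test drug added at 50–200 μM. Each enzyme follows a published procedure. Protein is measured by Lowry. Activity is given as % of untreated control (X ± SD, N = 6).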
For orientation: Liver microsomes are vesicles of endoplasmic reticulum, rich in cytochrome P450 enzymes.

The subject of data set [13] is Mus musculus. The experiment in a line: In Vivo effect for the hypolipidemic activity on phosphatidate phosphohydrolase in CF1 mice after 16 days administered orally at a dose of 60 mg/kg. Format: organism-based. Details: dose 60 mg/kg. In outline:
as §2

The species entered for data set [14] is Mus musculus. The experiment in a line: In Vitro evaluation for the CF1 liver enzyme activity on phosphatidate phosphohydrolase at concentration 50 uM. In outline: as §6
The subject of data set [15] is Rattus norvegicus. The experiment in a line: Compound was evaluated for the hypolipidemic activity at 20 mg/kg per day orally for 14 days on neutral lipids content in rat LDL. Format: functional. The following applies: route oral. In outline:
as §4

Data set [16] deals with Mus musculus. The experiment in a line: In Vivo effect for the hypolipidemic activity on Hepatic lipoprotein lipase in CF1 mice after 16 days administered orally at a dose of 20 mg/kg. The data set is classed as functional. The following applies: route oral. In outline:
as §2

T2 sequence (Q64505 whole entry): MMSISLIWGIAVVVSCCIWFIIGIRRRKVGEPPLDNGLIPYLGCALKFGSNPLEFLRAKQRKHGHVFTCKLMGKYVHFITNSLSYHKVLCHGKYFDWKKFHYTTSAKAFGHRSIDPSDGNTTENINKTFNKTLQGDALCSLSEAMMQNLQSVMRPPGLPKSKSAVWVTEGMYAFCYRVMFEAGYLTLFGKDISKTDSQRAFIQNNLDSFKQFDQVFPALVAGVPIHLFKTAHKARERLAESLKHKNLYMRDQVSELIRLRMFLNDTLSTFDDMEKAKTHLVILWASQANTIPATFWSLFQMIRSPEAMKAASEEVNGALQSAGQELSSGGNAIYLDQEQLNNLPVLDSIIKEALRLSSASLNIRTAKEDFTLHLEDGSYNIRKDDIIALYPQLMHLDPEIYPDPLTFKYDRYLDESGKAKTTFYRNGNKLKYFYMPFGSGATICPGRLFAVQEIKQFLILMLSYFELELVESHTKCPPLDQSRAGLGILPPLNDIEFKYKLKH

For the compound `COc1ccc(C2C(=O)c3ccccc3C2=O)cc1` [ANISINDIONE], the Control in the data set with Mus musculus [1] came out at 48%; with Mus musculus [2], 64%; in [3], 93%; in the data set with Rattus norvegicus [4], 37%; in the data set with Rattus norvegicus [5] it was 72%; in the data set on Rattus norvegicus [6], 73%. For the same compound, the Control in the data set on Rattus norvegicus [7] was 59%; in data set [8] it was 72%; in the data set with Rattus norvegicus [10], 69% and 84%; with Mus musculus [11], 57%; with Mus musculus [13], 100%; in the data set filed under Mus musculus [14] it was 36%. Moreover, the figures for the Control in the data set with Rattus norvegicus [15] and with Mus musculus [16] were 69% and 82%, respectively. Besides, the activity at 384 h in data set [9] turned out to be 52%. Moreover, the activity at 100 µM in data set [12] stood at 144%.
